Assay results from ChEMBL document CHEMBL1140709, “Design, synthesis, and biological evaluation of (E)-styrylbenzylsulfones as novel anticancer agents” (J Med Chem, 2008).

Key:
Type in all cases: functional, cell-based
[1] = test system: DLD-1; assay: Antitumor activity against human DLD1 cells by trypan blue exclusion assay
Summary of the method: (§1)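 Tumour cells were grown in DMEM or RPMI with 10% fetal bovine serum and 1 unit/mL penicillin-streptomycin. They were seeded in six-well dishes at 1.0 × 10⁵ cells/mL/well, and compound was added 24 h later over a range of concentrations. After 96 h of exposure, viable cells in duplicate wells were counted by trypan blue exclusion.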

[2] = Antitumor activity against human H157 cells by trypan blue exclusion assay; settings: NCI-H157; summary of the method: as §1
[3] = test system: BT-20; assay: Antitumor activity against human BT20 cells by trypan blue exclusion assay; summary of the method: as §1
[4] = test system: DU-145; assay: Antitumor activity against AR-negative human DU145 cells by trypan blue exclusion assay; summary of the method: as §1

IC50 [1]	IC50 [3]	IC50 [4]	Compound	IC50 [2]
7.5 µM	5 µM	3.5 µM	COc1ccc(CS(=O)(=O)/C=C/c2ccccc2OC)cc1	5 µM
10 µM	7.5 µM	5 µM	COc1ccc(CS(=O)(=O)/C=C/c2cc(OC)c(OC)c(OC)c2)cc1O	10 µM
15 µM	10 µM	7.5 µM	COc1cc(OC)c(/C=C/S(=O)(=O)Cc2ccc(Cl)cc2)c(OC)c1	15 µM
> 20 µM	> 20 µM	> 20 µM	COc1ccc(CS(=O)(=O)/C=C/c2c(C)cc(C)cc2C)cc1	> 20 µM
> 20 µM	> 20 µM	> 20 µM	COc1ccc(CS(=O)(=O)/C=C/c2cc(C)cc(C)c2)cc1	> 20 µM
0.5 µM	0.25 µM	0.5 µM	COc1ccc(CS(=O)(=O)/C=C/c2c(OC)cc(O)cc2OC)cc1O	0.5 µM
15 µM	15 µM	12 µM	COc1ccc(CS(=O)(=O)/C=C/c2ccc(C)cc2C)cc1	15 µM
> 20 µM	> 20 µM	> 20 µM	COc1ccc(CS(=O)(=O)/C=C/c2cc(OC)c(OC)cc2OC)cc1	> 20 µM
5 µM	5 µM	7.5 µM	COc1ccc(CS(=O)(=O)/C=C/c2ccc([N+](=O)[O-])cc2)cc1	7.5 µM
> 20 µM	> 20 µM	> 20 µM	COc1ccc(/C=C/S(=O)(=O)Cc2ccc(OC)cc2)cc1	> 20 µM
3 µM	2 µM	2.5 µM	COc1ccc(CS(=O)(=O)/C=C/c2ccc(Cl)cc2)cc1	3.5 µM
15 µM	15 µM	10 µM	COc1cc(OC)c(/C=C/S(=O)(=O)Cc2ccc(C(=O)O)cc2)c(OC)c1	17.5 µM
4 µM	2.5 µM	2 µM	COc1ccc(CS(=O)(=O)/C=C/c2ccc(F)cc2Cl)cc1	2.5 µM
20 µM	15 µM	7.5 µM	COc1cc(OC)c(/C=C/S(=O)(=O)Cc2ccc(O)cc2)c(OC)c1	20 µM
> 20 µM	> 20 µM	> 20 µM	COc1ccc(CS(=O)(=O)/C=C/c2ccc(OC)cc2OC)cc1	> 20 µM
15 µM	15 µM	15 µM	COc1cc(OC)c(/C=C/S(=O)(=O)Cc2ccc([N+](=O)[O-])cc2)c(OC)c1	20 µM
4 µM	3 µM	4 µM	COc1cc(OC)c(/C=C/S(=O)(=O)Cc2ccc(OC(F)(F)F)cc2)c(OC)c1	6 µM
